# Bioassay records from PubChem BioAssay.
# OX1R antag-1: OX1R (human) antagonism. O43613. OX1R-expressing cells, FRET antagonist read-out. inhibition, % at 6.6 µM. 1.8% of 330,000 active. AID 485270; in the data active means inhibition mostly above about 38%, no sharp cut-off; inactive means mostly below about 40%;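 further: 0% = agonist challenge alone and 100% = reference antagonist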
# Target sequence (O43613 whole entry, looked up): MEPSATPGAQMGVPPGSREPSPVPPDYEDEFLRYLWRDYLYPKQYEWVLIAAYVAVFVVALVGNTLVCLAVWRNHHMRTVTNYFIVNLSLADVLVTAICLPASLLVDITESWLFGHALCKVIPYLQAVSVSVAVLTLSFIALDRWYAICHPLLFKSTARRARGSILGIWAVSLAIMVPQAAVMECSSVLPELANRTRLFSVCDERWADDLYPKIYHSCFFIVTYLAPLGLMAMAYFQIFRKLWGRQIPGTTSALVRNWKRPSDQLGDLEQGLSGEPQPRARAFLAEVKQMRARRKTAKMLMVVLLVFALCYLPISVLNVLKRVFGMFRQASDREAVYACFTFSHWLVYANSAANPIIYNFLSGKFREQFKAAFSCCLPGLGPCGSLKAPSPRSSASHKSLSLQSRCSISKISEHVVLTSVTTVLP
# GPR7 antag: human neuropeptides B/W receptor 1 antagonism; AID 1861; 1.1% of 290,000 active; P48145; inhibition, % at 4.4 µM; GPR7-expressing cells, fluorescence antagonist assay; in the data active means inhibition above about 16%, passing the limit was not always enough;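 further: cells stimulated with the agonist NPW; 0% = agonist with vehicle and 100% = vehicle without agonist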
# OX1R antag-2: antagonists of human orexin 1 receptor. inhibition, % at 5 µM. 0.43% of 330,000 active. CHO/OX1R cells, Fluo-8 calcium fluorescence, orexin A. O43613. AID 434989;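 active means inhibition above its plate's threshold, mean inhibition of all tested compounds on the plate plus 3 SD, cut at about 37% in these data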;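 further: 0% = orexin A challenge wells and 100% = SB-334867-A antagonist wells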
# TAAR1 antagonist: human TAAR1 antagonism; Q96RJ0; CHO RD-HGA16 TAAR1, Fluo-8 calcium fluorescence, antagonist; inhibition, % at 3 µM; 1.5% of 360,000 active;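 active means inhibition above a per-plate cutoff, the mean inhibition of test compounds on that plate plus 3 SD, cut at about 49% in these data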;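 further: 0% = DMSO plus EC80 beta-PEA response and 100% = DMSO alone without agonist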
#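 test system = CHO RD-HGA16 cells bearing hTAAR1 | replication = singlicate | controls = DMSO-only wells and EC80 β-PEA-stimulated wells | reagent = EC80 β-phenethylamine stimulus | read-out basis = percent inhibition of PEA-evoked calcium signal, max/basal emission ratio | schedule = seeding 17-24 h prior, 75-min 37 °C, 30-min RT dye loading | signal = kinetic Fluo-8 calcium fluorescence measurement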
# TAAR1 agonist: human TAAR1 agonism; Q96RJ0; CHO RD-HGA16 TAAR1, Fluo-8 calcium fluorescence; vehicle wells 0%, saturating PEA agonist 100%; activation, % at 3 µM; 0.99% of 360,000 active;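 active means activation above the mean activation of all test compounds in the run plus 3 SD, cut at about 38% in these data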
#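 Test system: RD-HGA16 (CHO) cells co-expressing Gα16 and hTAAR1; dosing: one-point dosing at 3 µM (nominal); timing: 17-24 h seeding, 75 min 37 °C dye, 30 min RT; signal: kinetic Fluo-8 calcium fluorescence; read-out basis: % activation relative to PEA EC100 response; controls: DMSO and PEA EC100; replicates: n 1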
# CHO parental Ca: signal in parental CHO cells, OX1R antagonist counter-screen; parental CHO-K1, ATP-induced calcium, Fluo-8 fluorescence; inhibition, % at 5.6 µM; 0.63% of 330,000 active;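 active means inhibition above that plate's mean sample inhibition plus 3 SD, cut at about 26% in these data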;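 further: 0% = ATP-challenged DMSO wells and 100% = DMSO wells without ATP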
#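 test system = CHO parental line | reagent = ATP stimulus | measured by = intracellular calcium via Fluo-8 no-wash fluorescent dye | control set = ATP and no-ATP DMSO wells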
# Starred values were filed as active, the others as inactive; . = not tested or not shown; + = active, no number. The list is not random: actives were taken first. Their share in the collection is about 4.5%.
SMILES,OX1R antag-1,GPR7 antag,OX1R antag-2,TAAR1 antagonist,TAAR1 agonist,CHO parental Ca
CSc1ccc(S(=O)(=O)N2CCC(C(=O)Nc3ccc(C(N)=O)cc3)CC2)cc1,6,2,11,1,5,18
CCOC(=O)C1=CNS(=O)(=O)NC1CCc1ccccc1 (stereo not drawn),8,.,-21,-18,4,-12
O=C(CS(=O)(=O)c1ccccc1)c1ccc2c(c1)OCCO2,44,18*,0,-4,3,1
Cc1ccc([N+](=O)[O-])cc1NC(=O)C(Sc1ccccc1)c1ccccc1 (stereo not drawn),24,-2,11,52*,2,2
COc1ccc(CCN=c2c([N+](=O)[O-])nn(-c3cccc(C)c3)n2O)cc1OC,75*,-9,-30,-4,0,-21
O=C(NCc1ccco1)c1nc2nc(-c3cccs3)cc(C(F)(F)F)n2n1,70*,-13,-25,-3,-2,-20
O=C(COC(=O)c1ccccc1O)Nc1cccnc1Cl,10,-2,-4,-2,1,6
CCCCNC(=O)C1C2C=CC(C2)C1C(=O)O (stereo not drawn),-21,1,-4,-5,42*,-4
Cc1cc(NC(=O)CN2CCOCC2)n(-c2ccccc2)n1,0,-11,-14,-26,1,-18
COC(=O)C(Cc1ccc(OC(=O)c2ccc(C)cc2)cc1)N1Cc2ccccc2C1=O (stereo not drawn),22,16,24,.,.,44*
COc1ccc(OC)c(NC(=O)c2nc(S(=O)(=O)Cc3ccccc3)ncc2Cl)c1,21,1,25,52*,1,37
COc1ccc2c(c1)C(=NN)c1cc(OC)ccc1-2,55*,-6,-4,-13,9,-14
C[C@H](CO)N1C[C@H](C)[C@H](CN(C)C(=O)Nc2ccc(F)cc2)Oc2c(NC(=O)c3ccc(-c4nccs4)cc3)cccc2C1=O,11,.,-6,54*,21,-32
COc1ccccc1CCn1cnc(-c2cccc(Br)c2)c1CC(C)C,.,.,.,30,22,.
CC1(Cc2ccc(Cl)cc2)C(=O)Nc2c(Cl)ccc(Cl)c21 (stereo not drawn),.,.,.,12,-1,.
O=C(Nc1ccccc1C(=O)Nc1nnc(C(F)(F)F)s1)c1ccccc1Cl,80*,3,37*,25,13,54*
CC1(C(=O)NCc2ccc(C(F)(F)F)cc2)CCN1Cc1ccccc1OC(F)F (stereo not drawn),.,.,.,56*,10,.
COc1cc2c(cc1OC)C(c1ccccc1)N(C(=O)c1ccccc1)CC2 (stereo not drawn),-1,13,-33,-9,3,-12
CS(=O)(=O)c1ncc(Cl)c(C(=O)Nc2ccc(N3CCOCC3)cc2)n1,58,1,11,.,.,16
O=CN/N=C/c1c(O)ccc2ccccc12,20,-7,-12,-18,3,-2
COc1ccc(S(=O)(=O)N2CCOCC2)cc1N=Nc1sc(N)nc1-c1ccccc1,33,5,-3,54*,12,-4
C=CCOC(=O)C(C#N)c1nc2ccccc2nc1N1CCN(c2ccccc2OC)CC1 (stereo not drawn),23,-5,-21,49*,8,-31
O=C(Cn1ncc2c1-c1ccccc1OC2)N(Cc1ccco1)C1CCCCC1,37*,-1,-10,-15,-1,-13
CCn1c(=N)n(CC(=O)c2ccc(Br)s2)c2ccccc21,31,20*,-16,-2,4,-27
CCn1c(/C=C/c2ccccc2)nc2ccccc21,48*,-13,-11,11,12,-29
SMILES,OX1R antag-1,GPR7 antag,OX1R antag-2,TAAR1 antagonist,TAAR1 agonist,CHO parental Ca
C=CCN=C1NC(c2ccccc2C(F)(F)F)C(C(=O)OC)=C(C)N1Cc1ccc(C(F)(F)F)cc1 (stereo not drawn),.,.,.,-3,3,.
Cc1ccc2c(c1)c1c3n2CCN=C3CCC1,11,0,-11,-3,18,-13
O=C(NCc1cccnc1)c1[nH]c(C(F)(F)F)nc1-c1ccccc1,.,.,.,-6,1,.
Fc1ccc2[nH]c3c(NCc4ccccc4)ncnc3c2c1,59*,28,3,16,13,70*
Cc1ccc(N=C2NC(=O)c3cc([N+](=O)[O-])ccc32)cc1,56*,3,-1,-15,-2,9
COc1ccccc1NC(=O)Cn1nnc(-c2ccccc2NS(=O)(=O)c2ccccc2)n1,33,-3,15,57*,3,18
CCCn1cc(S(=O)(=O)c2ccccc2)c(=O)c2cc(F)c(N3CCN(C)CC3)cc21,12,-11,-11,-13,4,-13
CC(=O)Oc1ccccc1C(=O)NC(C)CCc1ccccc1 (stereo not drawn),23,2,-24,-10,1,-13
CN(C)CCCNc1nc(-c2ccccc2)c2c(c1C#N)CC(C)(C)OC2,13,0,-25,0,-4,-7
O=C(O)c1cccc(NC(=O)c2ccc(Cl)c(S(=O)(=O)N3CCCCCC3)c2)c1,18,-11,17,46,2,-10
CCCCOCC1CN(CCCC)S(=O)(=O)c2c(Oc3ccc(OC)cc3)cccc2O1 (stereo not drawn),.,.,.,-11,2,.
CNC(=O)c1c(NC(=O)c2ccc(S(=O)(=O)N3CCCc4ccccc43)cc2)sc2c1CCN(C)C2,13,-2,7,-20,9,5
Cc1cc2c(NCc3ccccc3)ncnc2s1,9,-6,23,-10,3,32*
CC(OCC(O)CNCC1COc2ccccc2O1)c1ccc(Cl)cc1 (stereo not drawn),17,17,-30,3,37,-10
CCCCn1c(N)c(N(CC(C)C)C(=O)CSCc2ccc(Cl)c(Cl)c2)c(=O)[nH]c1=O,31,.,-32,-12,2,-22
COC(=O)c1c(C)[nH]c(C(=O)C(C)OC(=O)C2CC(=O)N(c3ccc(C)cc3)C2)c1C (stereo not drawn),7,.,66*,21,7,46*
CC(/C=N/NC(=O)c1ccncc1)=C\c1ccc(C(C)C)cc1,11,3,-1,49*,18,-7
O=S(=O)(c1c(F)cccc1F)N1CCCC2CCCCC21 (stereo not drawn),7,.,12,-28,3,-24
NC(c1csc(Nc2nccc(C(F)(F)F)n2)n1)C1CCCCC1 (stereo not drawn),.,.,.,30,44*,.
COc1ccc(Nc2ccc(N3C(=O)CC(C)C3=O)cc2[N+](=O)[O-])cc1OC (stereo not drawn),40*,-6,-24,-11,3,-15
COC(=O)c1ccccc1-c1c2ccc(=N)cc-2oc2cc(N)ccc12,30*,.,112*,105*,+,102*
COCCCNC(=O)CSc1nc2ccccc2c(=O)n1CCc1ccc(S(N)(=O)=O)cc1,42,-2,-21,57*,10,-12
C=CCn1c2ccccc2c2nnc(SCCN3CCCCC3)nc21,13,-24,-20,-17,4,-15
